Laboratory results: ChEMBL document CHEMBL1152649, “Synthesis, cytotoxicity and human telomerase inhibition activities of a series of 1,2-heteroannelated anthraquinones and anthra[1,2-d]imidazole-6,11-dione homologues” (2009)

System: IGROV-1
Test: Antiproliferative activity against human IGROV1 cells assessed as cell growth at 10 uM
Format: functional
Conditions: read-out: Activity
Summary of the method: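 NCI 60 cell line panel, single-dose screen (10^-5 M) run by the developmental therapeutics program protocol. Results are given as growth percent of treated cells relative to untreated control cells for each line.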

| SMILES | growth at 10 µM [%] |
| --- | --- |
| CC1(C)Nc2ccc3c(c2N1)C(=O)c1ccccc1C3=O | -2.8 |
| O=C1c2ccccc2C(=O)c2c1ccc1nc(-c3ccc4c(c3)OCO4)[nH]c21 | 93.3 |
